In ChEMBL document CHEMBL1145725, “Synthesis and antimicrobial activity of novel globomycin analogues” (2003):
Values after ≈ are worked out from the molar mass of the structure shown.

How the values were obtained:
Enterobacter cloacae [1] = experiment: Antibacterial activity against Enterobacter cloacae 846; type: functional
Method in brief: (§1)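 MIC by agar dilution on Nutrient Agar, following the NCCLS standard dilution method for aerobically growing bacteria.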

Salmonella enteritidis = experiment: Antibacterial activity against Salmonella enteritidis SANK 72390; type: functional, Salmonella enterica subsp. enterica serovar Enteritidis; conditions: Salmonella enterica; method in brief: as §1
Pseudomonas aeruginosa [2] = experiment: Antibacterial activity against Pseudomonas aeruginosa SANK 73090; type: functional; method in brief: as §1
Escherichia coli [3] = experiment: Antibacterial activity against Escherichia coli SANK 70569 (NIHJ JC-2); type: functional; method in brief: as §1
Enterobacter cloacae [4] = experiment: Antibacterial activity against Enterobacter cloacae SANK 72690; type: functional; method in brief: as §1
Morganella morganii = experiment: Antibacterial activity against Morganella morganii SANK 72990; type: functional; method in brief: as §1
Escherichia coli [5] = experiment: Antibacterial activity against Escherichia coli SANK 72290; type: functional; method in brief: as §1
Proteus vulgaris = experiment: Antibacterial activity against Proteus vulgaris SANK 72890; type: functional; method in brief: as §1
Klebsiella pneumoniae = experiment: Antibacterial activity against Klebsiella pneumoniae SANK 72490; type: functional; method in brief: as §1
Pseudomonas aeruginosa [6] = experiment: Antibacterial activity against Pseudomonas aeruginosa SANK 73190; type: functional; method in brief: as §1
Pseudomonas aeruginosa [7] = experiment: Antibacterial activity against Pseudomonas aeruginosa SANK 3719; type: functional; method in brief: as §1
Serratia marcescens = experiment: Antibacterial activity against Serratia marcescens SANK 72790; type: functional; method in brief: as §1
Staphylococcus aureus [8] = experiment: Antibacterial activity against Staphylococcus aureus SANK 71790; type: functional; method in brief: as §1
Staphylococcus aureus [9] = experiment: Antibacterial activity against Staphylococcus aureus SANK 70668; type: functional; method in brief: as §1
Enterococcus faecalis = experiment: Antibacterial activity against Enterococcus faecalis SANK 71990; type: functional; method in brief: as §1
Staphylococcus aureus [10] = experiment: Antibacterial activity against Staphylococcus aureus SANK 71890 (MRSA); type: functional; method in brief: as §1

| Compound | MIC (Enterobacter cloacae [1]) | MIC (Salmonella enteritidis) | MIC (Pseudomonas aeruginosa [2]) | MIC (Escherichia coli [3]) | MIC (Enterobacter cloacae [4]) | MIC (Morganella morganii) | MIC (Escherichia coli [5]) | MIC (Proteus vulgaris) | MIC (Klebsiella pneumoniae) | MIC (Pseudomonas aeruginosa [6]) | MIC (Pseudomonas aeruginosa [7]) | MIC (Serratia marcescens) | MIC (Staphylococcus aureus [8]) | MIC (Staphylococcus aureus [9]) | MIC (Enterococcus faecalis) | MIC (Staphylococcus aureus [10]) |
| --- | --- | --- | --- | --- | --- | --- | --- | --- | --- | --- | --- | --- | --- | --- | --- | --- |
| CCCCCC[C@H]1OC(=O)CNC(=O)[C@@H]([C@H](C)OC)NC(=O)[C@H](CO)NC(=O)[C@H]([C@H](C)CC)NC(=O)[C@H](CC(C)C)N(C)C(=O)[C@@H]1C | 12.5 µg/mL (≈ 18.7 µM) | 50 µg/mL (≈ 74.6 µM) | > 100 µg/mL | 25 µg/mL (≈ 37.3 µM) | 100 µg/mL (≈ 149 µM) | > 100 µg/mL | 25 µg/mL (≈ 37.3 µM) | > 100 µg/mL | 50 µg/mL (≈ 74.6 µM) | > 100 µg/mL | > 100 µg/mL | > 100 µg/mL | – | – | – | – |
| CCCCCC[C@H]1OC(=O)CNC(=O)[C@@H]([C@@H](C)O)NC(=O)[C@H](CO)NC(=O)[C@H]([C@@H](C)CC)NC(=O)[C@H](CC(C)C)N(C)C(=O)[C@@H]1C | > 100 µg/mL | > 100 µg/mL | > 100 µg/mL | > 100 µg/mL | > 100 µg/mL | > 100 µg/mL | > 100 µg/mL | > 100 µg/mL | > 100 µg/mL | > 100 µg/mL | > 100 µg/mL | > 100 µg/mL | – | – | – | – |
| CCCCCC[C@H]1OC(=O)CNC(=O)[C@@H]([C@@H](C)O)NC(=O)[C@H](CO)NC(=O)[C@H]([C@H](C)CC)NC(=O)[C@H](CC(C)C)N(C)C(=O)[C@@H]1C | 100 µg/mL (≈ 152 µM) | > 100 µg/mL | > 100 µg/mL | > 100 µg/mL | > 100 µg/mL | > 100 µg/mL | > 100 µg/mL | > 100 µg/mL | > 100 µg/mL | > 100 µg/mL | > 100 µg/mL | > 100 µg/mL | – | – | – | – |
| CCCCCCCC[C@H]1OC(=O)CNC(=O)[C@H]([C@H](C)O)NC(=O)[C@H](CO)NC(=O)[C@H]([C@H](C)CC)NC(=O)[C@H](CC(C)C)N(C)C(=O)[C@@H]1C | 1.56 µg/mL (≈ 2.28 µM) | 6.25 µg/mL (≈ 9.14 µM) | > 100 µg/mL | 3.13 µg/mL (≈ 4.58 µM) | 12.5 µg/mL (≈ 18.3 µM) | > 100 µg/mL | 3.13 µg/mL (≈ 4.58 µM) | > 100 µg/mL | 3.13 µg/mL (≈ 4.58 µM) | > 100 µg/mL | > 100 µg/mL | 12.5 µg/mL (≈ 18.3 µM) | 50 µg/mL (≈ 73.1 µM) | 50 µg/mL (≈ 73.1 µM) | 100 µg/mL (≈ 146 µM) | 50 µg/mL (≈ 73.1 µM) |
| CCCCCC[C@H]1OC(=O)CNC(=O)[C@H]([C@H](C)O)NC(=O)[C@H](CO)NC(=O)[C@H]([C@H](C)CC)NC(=O)[C@H](CC(C)C)N(C)C(=O)[C@@H]1C | 6.25 µg/mL (≈ 9.53 µM) | 25 µg/mL (≈ 38.1 µM) | > 100 µg/mL | 12.5 µg/mL (≈ 19.1 µM) | 50 µg/mL (≈ 76.2 µM) | > 100 µg/mL | 12.5 µg/mL (≈ 19.1 µM) | > 100 µg/mL | 25 µg/mL (≈ 38.1 µM) | > 100 µg/mL | > 100 µg/mL | 100 µg/mL (≈ 152 µM) | > 100 µg/mL | > 100 µg/mL | > 100 µg/mL | > 100 µg/mL |
| CCCCCC[C@H]1OC(=O)CNC(=O)[C@@H]([C@H](C)O)NC(=O)[C@H](CO)NC(=O)[C@H]([C@@H](C)CC)NC(=O)[C@H](CC(C)C)N(C)C(=O)[C@@H]1C | 6.25 µg/mL (≈ 9.53 µM) | 50 µg/mL (≈ 76.2 µM) | > 100 µg/mL | 12.5 µg/mL (≈ 19.1 µM) | 50 µg/mL (≈ 76.2 µM) | > 100 µg/mL | 12.5 µg/mL (≈ 19.1 µM) | > 100 µg/mL | 25 µg/mL (≈ 38.1 µM) | > 100 µg/mL | > 100 µg/mL | > 100 µg/mL | – | – | – | – |
| CCCCCCCCCC[C@H]1OC(=O)CNC(=O)[C@H]([C@H](C)O)NC(=O)[C@H](CO)NC(=O)[C@H]([C@H](C)CC)NC(=O)[C@H](CC(C)C)N(C)C(=O)[C@@H]1C | 1.56 µg/mL (≈ 2.19 µM) | 3.13 µg/mL (≈ 4.4 µM) | > 100 µg/mL | 1.56 µg/mL (≈ 2.19 µM) | 3.13 µg/mL (≈ 4.4 µM) | > 100 µg/mL | 1.56 µg/mL (≈ 2.19 µM) | > 100 µg/mL | 1.56 µg/mL (≈ 2.19 µM) | > 100 µg/mL | > 100 µg/mL | 3.13 µg/mL (≈ 4.4 µM) | 6.25 µg/mL (≈ 8.78 µM) | 6.25 µg/mL (≈ 8.78 µM) | 12.5 µg/mL (≈ 17.6 µM) | 12.5 µg/mL (≈ 17.6 µM) |
| CCCCCC[C@H]1OC(=O)CNC(=O)[C@H](CC)NC(=O)[C@H](CO)NC(=O)[C@H]([C@H](C)CC)NC(=O)[C@H](CC(C)C)N(C)C(=O)[C@@H]1C | 12.5 µg/mL (≈ 19.5 µM) | 100 µg/mL (≈ 156 µM) | > 100 µg/mL | 25 µg/mL (≈ 39.1 µM) | > 100 µg/mL | > 100 µg/mL | 25 µg/mL (≈ 39.1 µM) | > 100 µg/mL | 50 µg/mL (≈ 78.1 µM) | > 100 µg/mL | > 100 µg/mL | > 100 µg/mL | – | – | – | – |
| CCCCCC[C@H]1OC(=O)CNC(=O)[C@H]([C@H](C)O)NC(=O)[C@H](CO)NC(=O)[C@H]([C@H](C)CC)NC(=O)[C@H](CC(C)C)NC(=O)[C@@H]1C | 100 µg/mL (≈ 156 µM) | > 100 µg/mL | > 100 µg/mL | > 100 µg/mL | > 100 µg/mL | > 100 µg/mL | > 100 µg/mL | > 100 µg/mL | > 100 µg/mL | > 100 µg/mL | > 100 µg/mL | > 100 µg/mL | – | – | – | – |
